# Active and inactive are the calls of the source. The calls are words filed in the database; no cut-off is given here.
# Legend:
# T47D [1] = assay: Inhibition of PR-B gene expression in human T47D cells at 25 nM by syber green assay in presence of 10 nM estradiol; assay type: functional, cell-based
# T47D [2] = assay: Inhibition of PR-A gene expression in human T47D cells at 25 nM by syber green assay in presence of 10 nM estradiol; assay type: functional, cell-based
# T47D [3] = assay: Inhibition of PR-B mRNA gene expression in human T47D cells at 100 nM by syber green assay; assay type: functional
# Outline: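 T47D cells in RPMI-1640 with 10% FBS, NEAA, insulin, 37 °C, 5% CO2. Plated two days before transfection without antibiotics. Oligofectamine-mediated duplex RNA transfection at 100 nM final, medium changed at 24 h, harvest five days post-transfection. Total RNA extracted with TRIzol. hPR mRNA quantified by SYBR Green qPCR: 50 °C 2 min, 95 °C 10 min, then 40 cycles of 95 °C 15 s / 60 °C 1 min.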
# T47D [4] = assay: Inhibition of PR-A mRNA gene expression in human T47D cells at 100 nM by syber green assay; assay type: functional
# Outline: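 T47D cells plated at 80,000/well without antibiotics two days before Oligofectamine transfection with agRNA duplex (25 or 100 nM final); medium changed at 24 h, harvest day 5 unless stated otherwise. TRIzol total RNA; PR mRNA by real-time PCR with SYBR Green: 50 °C 2 min, 95 °C 10 min, 40 cycles 95 °C 15 s/60 °C 1 min.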
# T47D [5] = assay: Inhibition of major vault protein expression in human T47D cells at 100 nM by syber green assay; assay type: functional, cell-based
# T47D [6] = assay: Inhibition of cyclooxygenase-2 expression in human T47D cells at 25 nM by syber green assay; assay type: functional, cell-based
# T47D [7] = assay: Cytotoxicity against human T47D cells assessed as effect on cellular morphology; assay type: cell-based
Structure (SMILES),inhibition (T47D [1]),inhibition (T47D [2]),inhibition at 0.1 µM (T47D [3]) [%],inhibition at 0.1 µM (T47D [4]) [%],inhibition (T47D [5]),inhibition (T47D [6]),Activity (T47D [7])
Cc1cn(CC(=O)N(CCNC(=O)CN(CCNC(=O)CN(CCNC(=O)CN(CCNC(=O)CN(CCNC(=O)CN(CCNC(=O)CN(CCNC(=O)CN(CCNC(=O)CN(CCNC(=O)CN(CCNC(=O)CN(CCNC(=O)CN(CCNC(=O)CN(CCNC(=O)CN(CCNC(=O)CN(CCNC(=O)CN(CCNC(=O)CN(CCNC(=O)CN(CCNC(=O)CN(CCNC(=O)CN(CCNC(=O)CN)C(=O)Cn2cnc3c(=O)[nH]c(N)nc32)C(=O)Cn2cnc3c(=O)[nH]c(N)nc32)C(=O)Cn2cnc3c(=O)[nH]c(N)nc32)C(=O)Cn2ccc(=O)[nH]c2=O)C(=O)Cn2cnc3c(=O)[nH]c(N)nc32)C(=O)Cn2cnc3c(N)ncnc32)C(=O)Cn2cnc3c(=O)[nH]c(N)nc32)C(=O)Cn2cnc3c(N)ncnc32)C(=O)Cn2cnc3c(=O)[nH]c(N)nc32)C(=O)Cn2ccc(=O)[nH]c2=O)C(=O)Cn2ccc(=O)[nH]c2=O)C(=O)Cn2ccc(N)nc2=O)C(=O)Cn2ccc(N)nc2=O)C(=O)Cn2ccc(N)nc2=O)C(=O)Cn2ccc(N)nc2=O)C(=O)Cn2cnc3c(N)ncnc32)C(=O)Cn2ccc(=O)[nH]c2=O)C(=O)Cn2ccc(N)nc2=O)C(=O)Cn2ccc(=O)[nH]c2=O)CC(=O)NCCN(CC(=O)NCC(=O)O)C(=O)Cn2cc(C)c(=O)[nH]c2=O)c(=O)[nH]c1=O,Active,Active,91,91,Active,,
Cc1cn(CC(=O)N(CCNC(=O)CN(CCNC(=O)CN(CCNC(=O)CN(CCNC(=O)CN(CCNC(=O)CN(CCNC(=O)CN(CCNC(=O)CN(CCNC(=O)CN(CCNC(=O)CN(CCNC(=O)CN(CCNC(=O)CN(CCNC(=O)CN(CCNC(=O)CN(CCNC(=O)CN(CCNC(=O)CN(CCNC(=O)CN(CCNC(=O)CN(CCNC(=O)CN(CCNC(=O)CN(CCNC(=O)CN)C(=O)Cn2ccc(=O)[nH]c2=O)C(=O)Cn2ccc(N)nc2=O)C(=O)Cn2cnc3c(=O)[nH]c(N)nc32)C(=O)Cn2cnc3c(=O)[nH]c(N)nc32)C(=O)Cn2ccc(=O)[nH]c2=O)C(=O)Cn2ccc(=O)[nH]c2=O)C(=O)Cn2cnc3c(N)ncnc32)C(=O)Cn2cnc3c(=O)[nH]c(N)nc32)C(=O)Cn2ccc(N)nc2=O)C(=O)Cn2cnc3c(=O)[nH]c(N)nc32)C(=O)Cn2cnc3c(N)ncnc32)C(=O)Cn2ccc(N)nc2=O)C(=O)Cn2ccc(N)nc2=O)C(=O)Cn2cnc3c(N)ncnc32)C(=O)Cn2cnc3c(N)ncnc32)C(=O)Cn2ccc(=O)[nH]c2=O)C(=O)Cn2ccc(=O)[nH]c2=O)C(=O)Cn2cnc3c(N)ncnc32)C(=O)Cn2ccc(=O)[nH]c2=O)CC(=O)NCCN(CC(=O)NCC(=O)O)C(=O)Cn2cc(C)c(=O)[nH]c2=O)c(=O)[nH]c1=O,,Active,71,71,,Active,
Cc1cn([C@H]2C[C@H](OP(=O)(O)OC[C@H]3O[C@@H](n4cc(C)c(=O)[nH]c4=O)C[C@@H]3O)[C@@H](COP(=O)(O)O[C@H]3[C@@H](O)[C@H](n4ccc(N)nc4=O)O[C@@H]3COP(=O)(O)O[C@H]3[C@@H](O)[C@H](n4ccc(N)nc4=O)O[C@@H]3COP(=O)(O)O[C@H]3[C@@H](O)[C@H](n4cnc5c(N)ncnc54)O[C@@H]3COP(=O)(O)O[C@H]3[C@@H](O)[C@H](n4ccc(N)nc4=O)O[C@@H]3COP(=O)(O)O[C@H]3[C@@H](O)[C@H](n4cnc5c(N)ncnc54)O[C@@H]3COP(=O)(O)O[C@H]3[C@@H](O)[C@H](n4ccc(N)nc4=O)O[C@@H]3COP(=O)(O)O[C@H]3[C@@H](O)[C@H](n4ccc(N)nc4=O)O[C@@H]3COP(=O)(O)O[C@H]3[C@@H](O)[C@H](n4ccc(=O)[nH]c4=O)O[C@@H]3COP(=O)(O)O[C@H]3[C@@H](O)[C@H](n4cnc5c(=O)[nH]c(N)nc54)O[C@@H]3COP(=O)(O)O[C@H]3[C@@H](O)[C@H](n4cnc5c(N)ncnc54)O[C@@H]3COP(=O)(O)O[C@H]3[C@@H](O)[C@H](n4ccc(N)nc4=O)O[C@@H]3COP(=O)(O)O[C@H]3[C@@H](O)[C@H](n4ccc(N)nc4=O)O[C@@H]3COP(=O)(O)O[C@H]3[C@@H](O)[C@H](n4cnc5c(=O)[nH]c(N)nc54)O[C@@H]3COP(=O)(O)O[C@H]3[C@@H](O)[C@H](n4ccc(N)nc4=O)O[C@@H]3COP(=O)(O)O[C@H]3[C@@H](O)[C@H](n4ccc(=O)[nH]c4=O)O[C@@H]3COP(=O)(O)O[C@H]3[C@@H](O)[C@H](n4ccc(N)nc4=O)O[C@@H]3COP(=O)(O)O[C@H]3[C@@H](O)[C@H](n4ccc(=O)[nH]c4=O)O[C@@H]3COP(=O)(O)O[C@H]3[C@@H](O)[C@H](n4ccc(N)nc4=O)O[C@@H]3COP(=O)(O)O[C@H]3[C@@H](O)[C@H](n4ccc(=O)[nH]c4=O)O[C@@H]3CO)O2)c(=O)[nH]c1=O,,,< 20,< 20,,,Non-toxic
Cc1cn(CC(=O)N(CCNC(=O)CN(CCNC(=O)CN(CCNC(=O)CN(CCNC(=O)CN(CCNC(=O)CN(CCNC(=O)CN(CCNC(=O)CN(CCNC(=O)CN(CCNC(=O)CN(CCNC(=O)CN(CCNC(=O)CN(CCNC(=O)CN(CCNC(=O)CN(CCNC(=O)CN(CCNC(=O)CN(CCNC(=O)CN(CCNC(=O)CN(CCNC(=O)CN(CCNC(=O)CN(CCNC(=O)CN)C(=O)Cn2cnc3c(N)ncnc32)C(=O)Cn2cnc3c(=O)[nH]c(N)nc32)C(=O)Cn2cnc3c(=O)[nH]c(N)nc32)C(=O)Cn2ccc(N)nc2=O)C(=O)Cn2cnc3c(N)ncnc32)C(=O)Cn2cnc3c(=O)[nH]c(N)nc32)C(=O)Cn2cnc3c(=O)[nH]c(N)nc32)C(=O)Cn2cnc3c(=O)[nH]c(N)nc32)C(=O)Cn2ccc(=O)[nH]c2=O)C(=O)Cn2cnc3c(=O)[nH]c(N)nc32)C(=O)Cn2cnc3c(N)ncnc32)C(=O)Cn2cnc3c(=O)[nH]c(N)nc32)C(=O)Cn2cnc3c(N)ncnc32)C(=O)Cn2cnc3c(=O)[nH]c(N)nc32)C(=O)Cn2ccc(=O)[nH]c2=O)C(=O)Cn2ccc(=O)[nH]c2=O)C(=O)Cn2ccc(N)nc2=O)C(=O)Cn2ccc(N)nc2=O)C(=O)Cn2ccc(N)nc2=O)CC(=O)NCCN(CC(=O)NCC(=O)O)C(=O)Cn2cc(C)c(=O)[nH]c2=O)c(=O)[nH]c1=O,Active,Active,81,81,Active,,
Cc1cn(CC(=O)N(CCNC(=O)CN(CCNC(=O)CN(CCNC(=O)CN(CCNC(=O)CN(CCNC(=O)CN(CCNC(=O)CN(CCNC(=O)CN(CCNC(=O)CN(CCNC(=O)CN(CCNC(=O)CN(CCNC(=O)CN(CCNC(=O)CN(CCNC(=O)CN(CCNC(=O)CN(CCNC(=O)CN(CCNC(=O)CN(CCNC(=O)CN(CCNC(=O)CN(CCNC(=O)CN(CCNC(=O)CN)C(=O)Cn2ccc(=O)[nH]c2=O)C(=O)Cn2ccc(=O)[nH]c2=O)C(=O)Cn2cnc3c(N)ncnc32)C(=O)Cn2cnc3c(=O)[nH]c(N)nc32)C(=O)Cn2ccc(N)nc2=O)C(=O)Cn2cnc3c(=O)[nH]c(N)nc32)C(=O)Cn2cnc3c(N)ncnc32)C(=O)Cn2ccc(N)nc2=O)C(=O)Cn2ccc(N)nc2=O)C(=O)Cn2cnc3c(N)ncnc32)C(=O)Cn2cnc3c(N)ncnc32)C(=O)Cn2ccc(=O)[nH]c2=O)C(=O)Cn2ccc(=O)[nH]c2=O)C(=O)Cn2cnc3c(=O)[nH]c(N)nc32)C(=O)Cn2ccc(=O)[nH]c2=O)C(=O)Cn2ccc(N)nc2=O)C(=O)Cn2cnc3c(N)ncnc32)C(=O)Cn2ccc(=O)[nH]c2=O)C(=O)Cn2cnc3c(N)ncnc32)CC(=O)NCCN(CC(=O)NCC(=O)O)C(=O)Cn2cc(C)c(=O)[nH]c2=O)c(=O)[nH]c1=O,,Active,81,81,,Active,
